Compounds with a hit are over-represented: about 1.5% of the library has one in this group of screens.
UCH37 inh: human UCH37 deubiquitinating enzyme inhibition; 0.33% of 330,000 active; inhibition, % (no concentration beside the values); purified proteasome/UCH37, Ub-AMC cleavage fluorescence;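 active = mean inhibition over replicate wells above about 20%, limit read from the data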;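 note: 0% = compound-free wells with enzyme and 100% = wells lacking proteasome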
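Test system – human UCH37 enzyme supplied as purified proteasome complex · Incubation – 30 min preincubation with enzyme, 25 min cleavage at room temperature · Detection – AMC fluorescence from Ub-AMC cleavage, excitation 355 nm, emission 460 nm · Benchmarks – no-proteasome wells (full inhibition) and compound-free wells (no inhibition)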
PREPL inhibitor: human PREPL enzyme inhibition. recombinant PREPL, fluorescence polarization activity-based probe. 0.68% of 320,000 active. inhibition, % at 5.96 µM. Q4J6C6; in the data active = inhibition above about 43%;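 note: 0% = enzyme with DMSO and 100% = wells lacking enzyme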
Target sequence (Q4J6C6 whole entry, looked up): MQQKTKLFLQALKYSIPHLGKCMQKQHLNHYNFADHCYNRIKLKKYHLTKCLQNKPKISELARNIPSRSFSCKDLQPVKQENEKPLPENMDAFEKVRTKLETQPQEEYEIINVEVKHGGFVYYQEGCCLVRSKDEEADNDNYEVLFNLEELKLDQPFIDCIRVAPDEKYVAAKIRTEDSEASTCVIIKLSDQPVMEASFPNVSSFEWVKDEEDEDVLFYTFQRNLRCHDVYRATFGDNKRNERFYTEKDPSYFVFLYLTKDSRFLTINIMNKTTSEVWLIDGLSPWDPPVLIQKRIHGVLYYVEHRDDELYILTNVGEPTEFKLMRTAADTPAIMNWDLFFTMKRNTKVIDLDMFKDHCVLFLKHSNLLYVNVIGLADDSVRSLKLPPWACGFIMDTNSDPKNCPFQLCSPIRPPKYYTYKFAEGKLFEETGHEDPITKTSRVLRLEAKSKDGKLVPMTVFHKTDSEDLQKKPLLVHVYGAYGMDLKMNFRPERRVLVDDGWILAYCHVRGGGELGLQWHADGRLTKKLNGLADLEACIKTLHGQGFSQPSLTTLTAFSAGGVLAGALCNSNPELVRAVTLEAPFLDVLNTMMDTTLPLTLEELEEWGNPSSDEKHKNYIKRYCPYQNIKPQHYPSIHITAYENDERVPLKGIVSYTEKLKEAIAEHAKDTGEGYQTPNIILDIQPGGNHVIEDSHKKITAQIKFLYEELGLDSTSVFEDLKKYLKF
UBC13 inh: human UBC13 polyubiquitination inhibition; UBC13 polyubiquitin chain formation, TR-FRET; inhibition, % at 20 µM; 0.47% of 330,000 active; P61088; in the data active = inhibition above about 45%, passing the limit was not always enough; inconclusive = no clear call, values can overlap the other calls
Apaf-1 inh: blocks human Apaf-1 apoptosome activity. 0.71% of 330,000 active. reconstituted apoptosome caspase-3 activity, DEVD-Rh110 fluorescence. inhibition, % at 20 µM; active = inhibition of at least 40% at 20 µM;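 note: plate controls were DMSO wells for no effect and DEVD-CHO caspase inhibitor wells for full effect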
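Material: reconstituted apoptosome with Apaf-1, cytochrome c, caspase-9, procaspase-3, dATP. Technique: Rh110 fluorescence intensity. Buffer or medium: pH 7.5 Hepes buffer with CHAPS, BSA, DTT. Times: 30 min plus 50 min, RT.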
Casp3 UBC13 ctr: caspase-3 inhibition (UBC13 counter-screen) | shares compounds with UBC13 inh | Recombinant caspase-3, Caspase-Glo 3/7 luminescence, 60 min | inhibition, % at 20 µM | 4% of 1,400 active;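 active = mean inhibition across replicates above about 26%, limit read from the data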;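 note: plate controls were DMSO with caspase-3 for no effect and DMSO wells lacking enzyme for full effect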
UBC13 confirm: confirmation of human UBC13 polyubiquitin inhibitors; shares compounds with UBC13 inh; UBC13 polyubiquitination, TR-FRET, biochemical; inhibition, % at 10 µM; 68% of 1,400 active; AID 488859; in the data active = inhibition above about 45%; inconclusive = no clear call, values can overlap the other calls
Starred values were filed as active, the others as inactive; ? = inconclusive; . = no result given.

SMILES	UCH37 inh	PREPL inhibitor	UBC13 inh	Apaf-1 inh	Casp3 UBC13 ctr	UBC13 confirm
COc1cccc(CNCc2ccc(OC)cc2OC)c1	3	5	2	8	.	.
COc1cccc(-c2c(C(=O)NN=C(C)c3ccncc3)nnn2-c2nonc2N)c1	2	.	.	.	.	.
CC1C(=O)NN=C1C(=O)NN=C/C(Br)=C/c1ccccc1 (stereo not drawn)	9	.	.	.	.	.
CCCCOc1ccc(CNn2c(C)nc3ccccc3c2=O)cc1	0	2	75*	11	0	82*
Cc1csc(NN=Cc2ccccc2F)n1	2	.	.	.	.	.
c1ccc2c(N3CCOCC3)nc(N3CCOCC3)nc2c1	-231	9	12	6	.	.
COc1ccc(C(=O)Nn2c(SCC(=O)N3CCC(C)CC3)nc3ccccc3c2=O)cc1	-4	3	80*	17	85*	84*
CCOc1cc(CNCCc2ccc(S(N)(=O)=O)cc2)ccc1OCc1ccc(Cl)cc1	2	17	58*	6	8	66*
Nc1nc(-c2ccccc2)c(N=Nc2cccc3ccccc23)s1	8	15	-81	15	.	.
CN(C)CCNc1oc(COc2ccc(Cl)cc2Cl)nc1C#N	-3	23	91*	6	-2	98*
Cc1ccc(-c2csc(NC(=O)C[n+]3cc(-c4ccc(C)cc4)n4c3CCC4)n2)cc1	7	-27	60*	30	1	70*
COc1ccc2[nH]c3c(c2c1)CCN1C(=O)C(CC(=O)NCCCN(C)C)C[C@H](C(=O)N2CCCCC2)[C@@]31CCc1ccccc1 (stereo partly drawn)	3	.	.	37	.	.
O=C(CCCCCN1C(=O)c2cccc3cccc(c23)C1=O)NC1CCS(=O)(=O)C1 (stereo not drawn)	-89	32	83*	-19	-2	98*
CCc1ccc(C2CC(c3ccc(F)cc3)Nc3nc(N)nn32)cc1 (stereo not drawn)	1	24	49*	8	-1	7
C#CCOCCOCCOCCNc1nc(N2CCN(C(=O)Cn3cc(CCCCN)nn3)CC2)nc(N2CCN(C(=O)Cn3cc(CCCCN)nn3)CC2)n1	6	7	26	11	.	.
C/C(=N\NC(=O)CSCc1ccc([N+](=O)[O-])cc1)c1cccc(Br)c1	.	-12	47*	15	-2	34
Cc1ccccc1OCC(O)CN1CCN(CCN2C(=O)c3cccc4cccc(c34)C2=O)CC1 (stereo not drawn)	4	-17	50*	23	0	76*
O=C(CSc1nnc(SCc2ccccc2)s1)NN=C/C=C/c1ccccc1[N+](=O)[O-]	3	.	.	.	.	.
CC[C@H](C)[C@@H](C(=O)NCCCCCCCCCCC(=O)N1CCNCC1)n1cc(CCCCN=C(N)N)nn1	5	9	49*	24	2	24
COc1ccc(C(=O)NC(=S)NNC(=O)c2ccc(NC(C)=O)cc2)cc1Br	4	-7	71*	6	1	104*
O=C(NCC1CCN(Cc2cccc(Cl)c2)CC1)C1CCCN(c2ncnc3c2nc2n3CCCCC2)C1 (stereo not drawn)	1	26	93*	12	-3	107*
COc1ccc(C(=O)Nn2c(C)nc3ccccc3c2=O)cc1	1	3	82*	0	-8	84*
CC(=NNC(=O)c1c(Cl)c(C)nn1C)c1ccc(NC(=O)COc2ccc(Cl)cc2C)cc1	1	.	.	.	.	.
Oc1ccc2ccccc2c1CNc1ccccn1	3	-27	56*	1	-2	49*
COc1ccc(NC(=O)c2nc[nH]c2C(=O)NCc2ccccc2)cc1	3	1	60*	16	8	8
SMILES	UCH37 inh	PREPL inhibitor	UBC13 inh	Apaf-1 inh	Casp3 UBC13 ctr	UBC13 confirm
CC(CC(=O)NC1CCCCC1)=NNC(=O)Cc1ccc(-c2ccccc2)cc1	2	.	.	.	.	.
COc1ccc2[nH]c3c(c2c1)CCN1C(=O)C(CC(=O)NCCC2=CCCCC2)C[C@H](C(=O)N2CCCCC2)[C@@]31CCc1ccccc1 (stereo partly drawn)	4	.	.	10	.	.
C#CCOCCOCCOCCNc1nc(N2CCN(C(=O)CCCCCCCCCCNC(=O)[C@H](CCCCN)n3cc(CCCC(=O)O)nn3)CC2)nc(N2CCN(C(=O)CCCCCCCCCCNC(=O)[C@@H]([C@H](C)O)n3cc(C)nn3)CC2)n1	0	18	54*	29	-1	32
CC(C)(c1ccccc1)c1ccc(OCC(O)CNC2CCN(Cc3ccccc3)CC2)cc1 (stereo not drawn)	.	6	63*	27	-1	70*
NC(=O)CCCn1c(C(=O)c2cc(Cl)c(N)c(Cl)c2)c2ccc(C(F)(F)F)cc2[n+]1[O-]	2	6	97*	14	1	93*
COc1ccc(-c2oc3cc(OC(C)=O)cc(OC(C)=O)c3c(=O)c2OC)cc1	-23	.	.	.	.	.
COc1ccc(/C=C/C(=O)Nc2c(C)nn(C)c2C)cc1COc1ccc(Cl)cc1Br	6	-8	60*	-1	-2	63*
COc1ccc(S(=O)(=O)N2CCOCC2)cc1NC(=O)CON=Cc1ccccc1OC(F)F	4	.	.	.	.	.
CCN(CC)c1ccc(C(=O)NN)cc1	0	12	-8	-13	.	.
CC(C)CC(C(=O)NC(C)(C)C)N(Cc1cccs1)C(=O)c1snc(C(N)=O)c1N (stereo not drawn)	-11	14	65*	16	-2	67*
C=CCc1ccccc1OCC(O)CN1CCN(CCN2C(=O)c3cccc4cccc(c34)C2=O)CC1 (stereo not drawn)	-2	10	59*	18	-4	97*
O=C(NN=Cc1ccccc1OCC(=O)N1CCCC1)C(=O)Nc1ccccc1F	4	.	.	.	.	.
CCCCn1c(=O)[nH]c(=O)c2c1nc(-c1ccc(C#N)cc1)n2C1CCCC1	-464	10	78*	19	-4	68*
CCN1CCN(Cc2ccc(NC(=O)c3ccc(C)c(/C=C/c4cnc(Nc5cc(N6CCNCC6)nc(C)n5)cn4)c3)cc2C(F)(F)F)CC1	-99	28	123*	32	-1	116*
COc1ccc(Br)cc1C=Nn1c(C)nc2ccccc2c1=O	2	.	.	.	.	.
O=C(CCN1C(=O)C2C3C=CC(C3)C2C1=O)N1CCN(c2ccc(F)cc2)CC1 (stereo not drawn)	3	22	-9	1	.	.
COc1cccc(-c2nnc3n2N=C(c2cc(OC)ccc2OC)CS3)c1	5	-2	56*	11	-3	48*
CCOc1cc(C=NNC(=O)c2ccccn2)ccc1OC(=O)c1cccs1	-19	.	.	.	.	.
CC(=O)N1c2ccc3ccccc3c2C2C=CCC2C1c1ccc(Br)cc1 (stereo not drawn)	.	3	.	.	.	.
O=C(COc1ccccc1[N+](=O)[O-])N/N=C/c1ccc(O)c([N+](=O)[O-])c1	.	-7	-26	2	.	.
COc1cccc(NC(=O)CN(C)C(=O)c2cccnc2Nc2cccc(C(F)(F)F)c2)c1	4	-14	47*	15	-1	34
COc1cccc(C=NNC(=O)CN2CC(c3ccccc3)CC2=O)c1OC (stereo not drawn)	-4	.	.	.	.	.
O=C1NC2(CCCCCC2)N=C1c1ccc(Br)cc1	1	-9	49*	6	-3	?
O=C(NCc1cccc(Cl)c1)C1CCCN(c2ncnc3c2nc2n3CCCCC2)C1 (stereo not drawn)	0	0	4	5	.	.
CC1CN(C(=O)c2ccc(CNS(=O)(=O)c3cccc(Cl)c3)cc2)CC(C)O1 (stereo not drawn)	1	.	2	7	.	.

Screening data from PubChem BioAssay.
